Screening results as filed in PubChem.
Compounds with a hit are over-represented: about 1.9% of the library has one in this group of screens.
N-glyco inh – blocks N-linked glycosylation in D54 reporter cells; reporter increase, % at 12.5 µM; D54 ERlucT glycosylation luciferase reporter, 24 h; percent of 100 nM tunicamycin response; hit rate 0.23% among 360,000; AID 588692;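 active = mean luciferase reporter signal, scaled so untreated is 0 and the glycosylation-blocking control 100, at or above a set limit in every replicate; inconclusive = mean reaches the limit but not every replicate does; inactive = mean below the limit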;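 note: luciferase carries N-glycosylation sites so blocking glycosylation raises the light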
SR-BI HDL uptake – inhibitors of mouse SR-BI mediated HDL lipid uptake; ldlA[mSR-BI] CHO cells, DiI-HDL uptake fluorescence, 3 h; inhibition, % at 12.5 µM; Q61009; hit rate 0.96% among 320,000; AID 488896;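 active = mean replicate inhibition of at least 70% and a set share of replicates each scoring 70 or more; inconclusive = meets just one of the two criteria; inactive = fails both criteria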
Target sequence (Q61009 whole entry, looked up): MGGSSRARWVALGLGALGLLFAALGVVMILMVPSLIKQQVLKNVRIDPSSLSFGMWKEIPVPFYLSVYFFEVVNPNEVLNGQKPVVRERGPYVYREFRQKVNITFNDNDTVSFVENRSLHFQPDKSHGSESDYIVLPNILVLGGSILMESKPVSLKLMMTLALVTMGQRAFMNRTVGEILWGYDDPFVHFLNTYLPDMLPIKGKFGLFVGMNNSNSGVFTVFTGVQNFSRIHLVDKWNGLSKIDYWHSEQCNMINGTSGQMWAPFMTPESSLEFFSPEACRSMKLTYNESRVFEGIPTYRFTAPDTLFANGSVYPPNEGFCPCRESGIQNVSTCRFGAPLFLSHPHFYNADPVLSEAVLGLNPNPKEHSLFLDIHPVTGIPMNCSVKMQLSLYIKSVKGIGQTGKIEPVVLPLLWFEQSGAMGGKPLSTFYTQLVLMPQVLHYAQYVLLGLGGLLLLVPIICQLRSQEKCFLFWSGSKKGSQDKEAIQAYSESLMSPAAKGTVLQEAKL
HIV Env fusion – HIV envelope-mediated fusion inhibition; HeLa-JRFL Env/CEM21 cell fusion, luciferase; inhibition, % at 12.3 µM; hit rate 1.1% among 360,000; AID 651610;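 active = mean replicate inhibition score of at least 50 and every replicate individually at or above 50; inconclusive = only one of the two criteria met; inactive = mean below 50 and not all replicates reaching 50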
Rtt109 HAT inh – blocks Candida albicans Rtt109/Vps75 acetyltransferase activity; Q5AAJ8; purified Rtt109/Vps75, ThioGlo CoA-SH fluorescence, 4 h; AID 540336; hit rate 0.16% among 330,000; inhibition, % at 34.9 µM;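 active = inhibition of at least 50% in every replicate; inconclusive = best replicate reaches 50% inhibition but some replicates fall short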
SR-BI uptake up – activators of SR-BI mediated HDL lipid uptake; CHO ldlA[mSR-BI] cells, DiI-HDL uptake fluorescence, 3 h; 100 = double the neutral-control signal; activation, % at 12.5 µM; hit rate 0.096% among 320,000; AID 504775;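 active = mean replicate activation of at least 60% and every replicate at or above 60%; inconclusive = mean or all-replicate condition met, but not both; inactive = mean below 60% and not all replicates reaching 60%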
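Assay system: CHO ldlA[mSR-BI] cells, LDL receptor-null, SR-BI overexpressing; medium: Ham's F12 with 0.5% BSA, HEPES 25 mM, pH 7.4; also added: DiI-HDL 10 µg/mL; timing: 3 h uptake period with compound, 37 °C; signal: DiI fluorescence, bottom read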
PglD DTNB – blocks C. jejuni PglD acetyltransferase activity; inhibition, % at 12.5 µM; hit rate 0.098% among 360,000; purified PglD enzyme, DTNB colorimetric CoA detection; in the data active = inhibition above about 16%, passing the limit was not always enough; inconclusive = no clear call, values can overlap the other calls
A number is an active result; - = inactive; ? = inconclusive; . = no result shown; [ ] = another dose, or the depositor's remark.

SMILES	N-glyco inh	SR-BI HDL uptake	HIV Env fusion	Rtt109 HAT inh	SR-BI uptake up	PglD DTNB
Cc1c(C)c2ccc(OCC(=O)N3CCN(C(=O)C4COc5ccccc5O4)CC3)cc2oc1=O (stereo not given)	-	88	-	-	-	-
CN(C)c1ccc2c(c1)[C@@H]1C[C@@H](CC(=O)NCc3cc(F)ccc3F)O[C@@H](CO)[C@@H]1O2	.	.	-	.	.	-
Cc1ccc(-n2nnnc2-c2cnn(-c3ccc(F)cc3)c2C(F)(F)F)cc1	-	-	95.5	.	-	-
CO[C@@H]1CN(C)C(=O)c2cc(NC(=O)C3CCC3)ccc2OC[C@H](C)NC[C@H]1C	.	.	.	.	.	-
COC(=O)C(NC(=O)c1ccc(F)cc1)(Nc1ncc(S(=O)(=O)c2ccc([N+](=O)[O-])cc2)s1)C(F)(F)F (stereo not given)	-	-	127	-	-	-
O=C(CN1CCOCC1)N[C@H]1CC[C@H](CCNC(=O)C2CCC2)O[C@H]1CO	.	.	-	.	.	-
COc1ccc(N2C(=O)CC(Nc3cccc([N+](=O)[O-])c3)C2=O)cc1 (stereo not given)	-	.	-	-	.	.
C[C@@H]1CN([C@H](C)CO)C(=O)c2cc(NS(C)(=O)=O)ccc2O[C@H]1CN(C)Cc1ccc(Oc2ccccc2)cc1	.	.	-	.	.	-
O=C(N/N=C/c1ccccc1O)c1cccc(C(F)(F)F)c1	-	136.3	-	-	-	-
CCCCNC(=O)C1(C)CCC(=O)N1C1CCN(Cc2ccccc2)CC1 (stereo not given)	-	.	64	.	.	-
Cc1nn(C)c(C)c1CN(C)S(=O)(=O)c1ccc2ccccc2c1	-	.	72	-	.	-
O=C(O)C[C@H]1C=C[C@@H](NC(=O)c2ccccc2F)[C@H](CO)O1	.	.	-	.	.	-
Cc1noc(C)c1NC(=O)Nc1ccc2c(c1)C(=O)N([C@H](C)CO)C[C@H](C)[C@@H](CN(C)C(=O)Nc1cccc3ccccc13)OCCCC[C@H](C)O2	.	.	-	.	.	-
C[C@@H](O)C#Cc1cnc2c(c1)C(=O)N([C@@H](C)CO)C[C@H](C)[C@H](CN(C)C(=O)Cc1ccncc1)O2	.	.	-	.	.	-
O=C1NC[C@H](Cc2ccccc2)N(C[C@H]2CCCN2C[C@H](Cc2ccccc2)N2C[C@H](Cc3ccc(O)cc3)N(CCc3ccccc3)C(=O)C2=O)C1=O	37	-	-	-	-	-
CO[C@@H]1CN(C)C(=O)c2ccc(NS(=O)(=O)c3cccc(C)c3)cc2OC[C@H](C)NC[C@@H]1C	.	.	.	.	.	-
CCOc1cccc(N(C(=O)Cc2cccs2)C(C(=O)NC2CCCCC2)c2cccn2C)c1 (stereo not given)	-	-	88.7	-	-	-
COc1ccc(NC(=O)N(C)C[C@H]2OCCCC[C@H](C)Oc3ccc(NC(=O)c4ccccc4)cc3C(=O)N([C@@H](C)CO)C[C@@H]2C)cc1	.	.	-	.	.	-
CC(=O)Oc1ccc(Cl)cc1/C=C/c1cc(OC(C)=O)c2ccccc2n1	.	.	-	.	.	.
Cc1cccc2sc(NNC(=O)c3cc(-c4cccs4)nc4ccccc34)nc12	-	72	85	-	-	-
Oc1ccc(C[C@@H](CN2CCCC2CN2C(=S)NC[C@@H]2Cc2ccccc2)N2C[C@H](Cc3ccccc3)N(CC3CCCCC3)C2=S)cc1 (stereo not given in full)	.	.	-	.	.	.
NC(=S)N/N=C/c1ccc(C(F)(F)F)cc1	-	-	-	-	-	.
Cc1ccc(CN2CCSc3ccc(C(=O)NCCCN4CCN(C)CC4)cc32)cc1	-	-	-	-	-	-
O=C(NC1CCCCC1)C(c1ccccn1)N(C(=O)Cc1cccs1)c1ccc(Cl)cc1 (stereo not given)	-	-	-	.	-	-
COc1ccc(C(=O)NC(=S)NNC(=O)c2ccccc2O)cc1	-	89	-	-	-	-
SMILES	N-glyco inh	SR-BI HDL uptake	HIV Env fusion	Rtt109 HAT inh	SR-BI uptake up	PglD DTNB
CO[C@@H]1CN(C)C(=O)c2ccc(NS(C)(=O)=O)cc2OC[C@@H](C)N(C)C[C@@H]1C	.	.	.	.	.	-
COc1cccc(-c2cnc3c(c2)C(=O)N([C@@H](C)CO)C[C@H](C)[C@H](CN(C)Cc2ccc(F)cc2)O3)c1	.	.	-	.	.	-
O=C(NC1CC1)C(=O)c1c[nH]c2ccccc12	-	-	-	-	-	-
COc1cc(C(=O)NCC2CCCCC2)ccc1OCc1c(C)noc1C	-	-	.	-	-	-
COc1ccc(C(C)=NNC(=O)c2cccc(S(=O)(=O)N3CCCC3)c2)cc1	-	-	-	-	-	-
CN(C)C(=O)[C@@H]1[C@@H](CO)[C@@H]2Cn3c(ccc(C4=CCCC4)c3=O)[C@H]1N2CC1CCOCC1	.	.	-	.	.	-
O=[N+]([O-])c1ccc(O)c(/C=N/Nc2nc3ccccc3[nH]2)c1	-	86.9	-	-	-	.
CCOC(=O)C1=NN(C(=O)c2ccccc2)C(O)(c2ccc(C)cc2)C1 (stereo not given)	-	-	-	-	-	.
Cc1ccc(S(=O)(=O)N[C@@H]2CC[C@H](CCNC(=O)c3ccccc3F)O[C@H]2CO)cc1	.	.	66[16.7 µM]	.	.	-
Cc1ccc(C(C(=O)NC(C)(C)C)N(Cc2cccs2)C(=O)c2csnn2)cc1 (stereo not given)	-	-	79.4	-	-	-
O=[N+]([O-])c1ccc(NN=Cc2ccc(O)cc2)nc1	-	-	-	-	-	-
COc1ccc(OC)c2c1C(=O)c1ccccc1C2=O	.	.	-	.	.	.
O=C(C[C@H]1C[C@@H]2c3cc(NC(=O)Nc4ccccc4)ccc3O[C@@H]2[C@@H](CO)O1)NCc1ccccc1	.	.	-	.	.	-
CCOc1cc(-c2cc(-c3ccccc3)nc(N)c2C#N)ccc1O	36.6	-	.	-	-	-
COc1ccc(-c2ccc(C(C)=O)cc2)cc1[C@H]1[C@H]2C=CC[C@@H](C)[C@@H]2C(=O)N1Cc1ccccc1	-	.	-	-	.	-
O=C(/C=C/Sc1ccccc1)c1ccc(Cl)cc1	43.8	-	.	-	-	.
C[C@@H]1CN([C@H](C)CO)S(=O)(=O)c2ccc(C3=CCCCC3)cc2O[C@@H]1CN(C)S(=O)(=O)c1ccc(F)cc1	.	.	58[16.7 µM]	.	.	-
O=C1C(N2CCOCC2)=C(n2nnc3ccccc32)C(=O)c2ccccc21	-	-	80	-	-	-
Cc1ccc(-c2cc(C(=O)NCC3CCCO3)no2)cc1 (stereo not given)	-	-	-	-	-	-
CC(Nc1ccc(Cl)cc1)c1cc(Cl)ccc1O (stereo not given)	-	-	.	-	373.1	-
CO[C@@H]1CN(C)C(=O)c2ccc(NC(=O)C3CCCC3)cc2OC[C@@H](C)N(CCC(F)(F)F)C[C@@H]1C	.	.	-	.	.	-
COCCNc1nc(SCC(=O)N2CCN(c3ccccc3OC)CC2)nc2ccccc12	-	72	-	-	-	-
COc1ccccc1NC(=O)/C(C#N)=C/c1c(C)nn(-c2ccc(F)cc2)c1Cl	-	-	-	-	-	.
Cc1ccc(OCCNC(=O)C(=O)NCc2ccco2)cc1	26.4	-	-	-	-	.
Cc1ccc(-c2nc(N/N=C/c3cccc([N+](=O)[O-])c3)c3ccccc3n2)cc1	-	74.1	-	-	-	-
